Results on 33 compounds are retold here after ChEMBL document CHEMBL1221292, “Design, synthesis, and evaluation of quinazoline T cell proliferation inhibitors” (Bioorg Med Chem, 2010).

Activity calls are given as the source filed them. The rule behind the calls is not given here.

What all share (assay type): functional, cell-based
For one assay, the system named is PBMC. Nature of the assay: Antiproliferative activity against ConA-stimulated human PBMC after 72 hrs by BrdU incorporation assay. In short, it runs like this:
(§1)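 Cells grown in RPMI at 37 °C, 5% CO2, then serum-starved 12 h. PBMC stimulated with ConA 10 µg/mL; Jurkat need no stimulation. 1 × 10^5 cells cultured 3 days with or without inhibitor, duplicate wells. Labelled with 10 µM BrdU, DNA denatured, anti-BrdU-POD added, colorimetric TMB read-out; IC50 derived.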

The test system of a further assay is Jurkat. Nature of the assay: Antiproliferative activity against human Jurkat cells after 72 hrs by BrdU incorporation assay. In short, it runs like this:
as §1

The test system of another assay is Splenocyte. Nature of the assay: Inhibition of irradiated BALB/c mouse splenocyte-stimulated IL2 secretion in 2C mouse splenocyte after 72 hrs by mixed lymphocyte reaction. The method in brief:
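MLR: splenocytes from 2c mice stimulated by irradiated BALB/c splenocytes in the presence of compound at the specified concentrations, 96-well cultures up to 72 h. Supernatants collected at 24, 48 and 72 h; IL-2 measured by ELISA at 450 nm.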

For the compound `Oc1cc(-c2nc(NCc3ccccc3)c3ccccc3n2)cc(O)c1O`, the IC50 in the assay on PBMC came to 7000 nM; in the assay with Jurkat, 950 nM.
The matching figures for `COc1ccc(Nc2nc(-c3cc(OC)c(OC)c(OC)c3)nc3ccccc23)cc1`: 500 nM and 1100 nM.
The like results for `Oc1cc(-c2nc(Nc3ccc4nc[nH]c4c3)c3ccccc3n2)cc(O)c1O` were, in that order, 4340 nM and 2570 nM.
The matching figures for `COc1cc(-c2nc(NCc3ccccc3)c3ccccc3n2)cc(OC)c1OC`: 3250 nM and 600 nM.
Regarding `COc1ccc(CNc2nc(-c3cc(O)c(O)c(O)c3)nc3ccccc23)cc1`, the IC50 worked out at 3260 nM with PBMC and 5430 nM with Jurkat.
The like results for `COc1cc(-c2nc(Nc3ccc(OC(F)(F)F)cc3)c3ccccc3n2)cc(OC)c1OC` were, in that order, 400 nM and 180 nM.
The matching figures for `Oc1cc(-c2nc(Nc3ccc4c(c3)OCO4)c3ccccc3n2)cc(O)c1O`: 5500 nM and 800 nM.
For `COc1ccc(CNc2nc(-c3cc(OC)c(OC)c(OC)c3)nc3ccccc23)cc1`, the values for the IC50 in the assay on PBMC and in the assay on Jurkat were 500 nM and 1100 nM, respectively.
The like results for `COc1cc(-c2nc(NCc3ccc(F)c(F)c3)c3ccccc3n2)cc(OC)c1OC` were, in that order, 200 nM and 730 nM.
For the compound `COc1cc(-c2nc(Nc3ccc(Cl)cc3)c3ccccc3n2)cc(OC)c1OC`, the IC50 in the assay on PBMC is 300 nM; with Jurkat, 530 nM.
The matching figures for `Oc1cc(-c2nc(NCc3ccc(F)c(F)c3)c3ccccc3n2)cc(O)c1O`: 280 nM and 600 nM.
Regarding `COc1cc(-c2nc(NCc3ccc(Cl)c(Cl)c3)c3ccccc3n2)cc(OC)c1OC`, the results for the IC50 in the assay on PBMC and in the assay with Jurkat were 300 nM and 730 nM, respectively.
The matching figures for `Oc1ccc(Nc2nc(-c3cc(O)c(O)c(O)c3)nc3ccccc23)cc1`: 970 nM and 1120 nM.
The matching figures for `Oc1cc(-c2nc(Nc3ccc4[nH]ncc4c3)c3ccccc3n2)cc(O)c1O`: 780 nM and 710 nM.
With `COc1cc(-c2nc(Nc3ccc4nc[nH]c4c3)c3ccccc3n2)cc(OC)c1OC`, the half-maximal inhibitory concentration (IC50) came to 430 nM with PBMC and 1500 nM in the assay on Jurkat.
The matching figures for `Oc1cc(-c2nc(NCc3ccc(Cl)c(Cl)c3)c3ccccc3n2)cc(O)c1O`: 2600 nM and 3640 nM.
The matching figures for `COc1cc(-c2nc(Nc3ccc4c(c3)OCO4)c3ccccc3n2)cc(OC)c1OC`: 380 nM and 600 nM.
With `COc1cc(-c2nc(Nc3ccc(C)cc3C)c3ccccc3n2)cc(OC)c1OC`, the IC50 with PBMC worked out at 750 nM; in the assay on Jurkat, 2600 nM.
The like results for `Nc1ccc(CNc2nc(-c3cc(O)c(O)c(O)c3)nc3ccccc23)cc1` were, in that order, 570 nM and 670 nM.
Take `COc1cc(-c2nc(NCc3ccc(N)cc3)c3ccccc3n2)cc(OC)c1OC`: the values for the IC50 in the assay on PBMC and with Jurkat were 380 nM and 480 nM, respectively.
On to `COc1cc(-c2nc(Nc3ccccc3)c3ccccc3n2)cc(OC)c1OC`, for which the figures for the IC50 in the assay on PBMC and with Jurkat were 280 nM and 380 nM, respectively.
As to `Cc1ccc(Nc2nc(-c3cc(O)c(O)c(O)c3)nc3ccccc23)cc1`, the IC50 in the assay with PBMC and in the assay with Jurkat was 850 nM each time. Also, the inhibition result in the assay on Splenocyte was “Active”.
As for `Oc1cc(-c2nc(Nc3ccc(OC(F)(F)F)cc3)c3ccccc3n2)cc(O)c1O`, the IC50 with PBMC was determined as 2780 nM; in the assay on Jurkat it was 3240 nM.
The matching figures for `Oc1cc(-c2nc(Nc3ccccc3)c3ccccc3n2)cc(O)c1O`: 650 nM and 5500 nM.
The matching figures for `CCCCCCCCOc1ccc(Nc2nc(-c3cc(O)c(O)c(O)c3)nc3ccccc23)cc1`: 4530 nM and 4250 nM.
On to `Cc1ccc(Nc2nc(-c3cc(O)c(O)c(O)c3)nc3ccccc23)c(C)c1`, for which the IC50 was found to be 730 nM in the assay with PBMC and 3700 nM in the assay on Jurkat.
Take `COc1ccc(Nc2nc(-c3cc(O)c(O)c(O)c3)nc3ccccc23)cc1`: the IC50 with PBMC worked out at 500 nM; with Jurkat, 550 nM.
The matching figures for `CCCCCCCCOc1ccc(Nc2nc(-c3cc(OC)c(OC)c(OC)c3)nc3ccccc23)cc1`: 2400 nM and 850 nM.
The matching figures for `COc1cc(-c2nc(Nc3ccc4cn[nH]c4c3)c3ccccc3n2)cc(OC)c1OC`: 450 nM and 600 nM.
The like results for `COc1cc(-c2nc(Nc3ccc(O)cc3)c3ccccc3n2)cc(OC)c1OC` were, in that order, 300 nM and 230 nM.
For `Oc1cc(-c2nc(Nc3ccc(Cl)cc3)c3ccccc3n2)cc(O)c1O`, the results for the IC50 in the assay on PBMC and in the assay on Jurkat were 550 nM and 4250 nM, respectively.
The matching figures for `COc1cc(-c2nc(Nc3ccc4[nH]ncc4c3)c3ccccc3n2)cc(OC)c1OC`: 600 nM and 700 nM.
The like results for `Oc1cc(-c2nc(Nc3ccc4cn[nH]c4c3)c3ccccc3n2)cc(O)c1O` were, in that order, 500 nM and 690 nM.
